Each block holds one molecule with its values, some of them ahead of it.
Assays:
Rattus norvegicus [1] = assay: Biodistribution of I-125 labeled compound in rat lungs, 1 hr after intravenous injection. value expressed in average % dose per organ; value may range from 11.5 to 26.1; type: ADME, organism-based, Lung; conditions: in vivo
Rattus norvegicus [2] = assay: Biodistribution of I-125 labeled compound in rat blood, 1 hr after intravenous injection. value expressed in average % dose per organ; value may range from 0.99 to 1.37; type: ADME, organism-based; conditions: in vivo
Rattus norvegicus [3] = assay: Biodistribution of I-125 labeled compound in rat brain to blood ratio, 2 min after intravenous injection. value expressed in % dose per gram ratio; type: ADME, organism-based
Summary of the method: (§1)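 Rats given I-125 diamine iv; tissue activity at 2 min or 1 h compared with diluted injected-dose aliquots. % dose per gram approximated as % dose per organ divided by mean organ weight (brain 1.65 g; blood 18 g). Ratio taken from the per-gram values.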

Rattus norvegicus [4] = assay: Biodistribution of I-125 labeled compound in rat heart, 2 min after intravenous injection. value expressed in average % dose per organ; value may range from 2.20 to 3.07; type: ADME, organism-based; conditions: in vivo
Rattus norvegicus [5] = assay: Biodistribution of I-125 labeled compound in rat brain, 1 hr after intravenous injection. value expressed in average % dose per organ; value may range from 1.51 to 2.17; type: ADME, organism-based; conditions: in vivo
Rattus norvegicus [6] = assay: Biodistribution of I-125 labeled compound in rat brain, 2 min after intravenous injection. value expressed in average % dose per organ; value may range from 1.45 to 1.89; type: ADME, organism-based; conditions: in vivo
Rattus norvegicus [7] = assay: Biodistribution of I-125 labeled compound in rat blood, 2 min after intravenous injection. value expressed in average % dose per organ; value may range from 2.74 to 5.33; type: ADME, organism-based; conditions: in vivo
Rattus norvegicus [8] = assay: Biodistribution of I-125 labeled compound in rat liver, 1 hr after intravenous injection. value expressed in average % dose per organ; value may range from 7.32 to 10.1; type: ADME, organism-based; conditions: in vivo
Rattus norvegicus [9] = assay: Biodistribution of I-125 labeled compound in rat liver, 2 min after intravenous injection. value expressed in average % dose per organ; value may range from 6.36 to 14.2; type: ADME, organism-based; conditions: in vivo
Rattus norvegicus [10] = assay: Biodistribution of I-125 labeled compound in rat thyroid, 2 min after intravenous injection. value expressed in average % dose per organ; value may range from 0.15 to 0.25; type: ADME, organism-based, Thyroid gland; conditions: in vivo
Rattus norvegicus [11] = assay: Biodistribution of I-125 labeled compound in rat heart, 1 hr after intravenous injection. value expressed in average % dose per organ; value may range from 1.12 to 1.86; type: ADME, organism-based; conditions: in vivo
Rattus norvegicus [12] = species on record: Rattus norvegicus; assay: Distribution coefficient at pH 7.0 in rat; type: ADME, organism-based
Summary of the method: (§2)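 Octanol/buffer partition: I-125 labeled diamine mixed with 3 g each of 1-octanol and 0.1 M phosphate buffer at pH 7.0 or 7.4, vortexed 3× 1 min, centrifuged 5 min. Two 0.5 g samples of each layer counted. Value is cpm/g octanol over cpm/g buffer, usually repeated three times.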

Rattus norvegicus [13] = species on record: Rattus norvegicus; assay: Distribution coefficient at pH 7.4 in rat; type: ADME, organism-based; summary of the method: as §2
Rattus norvegicus [14] = assay: Biodistribution of I-125 labeled compound in rat thyroid, 1 hr after intravenous injection. value expressed in average % dose per organ; value may range from 0.16 to 0.26; type: ADME, organism-based, Thyroid gland; conditions: in vivo
[15] = The protein binding ability of compound was expressed in Percent free; type: ADME; conditions: read-out: % free
Summary of the method: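 Binding to pooled human serum was measured by equilibrium dialysis. 0.4 mL serum and 0.4 mL 0.15 M phosphate buffer, pH 7.4, were separated by a membrane, and 0.025 μCi radiolabeled diamine was added on the buffer side. Cells were rotated at 37 °C for 18 h, and aliquots from both sides were weighed and counted. % free = buffer/serum radioactivity concentration ratio × 100. The membrane was also counted.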

Rattus norvegicus [16] = assay: Biodistribution of I-125 labeled compound in rat lungs, 2 min after intravenous injection. value expressed in average % dose per organ; value may range from 24.6 to 42.2; type: ADME, organism-based, Lung; conditions: in vivo
Rattus norvegicus [17] = assay: Biodistribution of I-125 labeled compound in rat muscle, 1 hr after intravenous injection. value expressed in average % dose per organ; value may range from 11.3 to 17.1; type: ADME, organism-based, Muscle tissue; conditions: in vivo
Rattus norvegicus [18] = assay: Biodistribution of I-125 labeled compound in rat muscle, 2 min after intravenous injection. value expressed in average % dose per organ; value may range from 4.59 to 12.0; type: ADME, organism-based, Muscle tissue; conditions: in vivo
Rattus norvegicus [19] = assay: Biodistribution of I-125 labeled compound in rat brain to blood ratio, 1 hr after intravenous injection. value expressed in % dose per gram ratio; type: ADME, organism-based; summary of the method: as §1
Rattus norvegicus [20] = assay: Biodistribution of I-125 labeled compound in rat blood, 1 hr after intravenous injection. value expressed in average % dose per organ; value may range from 1.13 to 1.60; type: ADME, organism-based; conditions: in vivo
Rattus norvegicus [21] = assay: Biodistribution of I-125 labeled compound in rat blood, 2 min after intravenous injection. value expressed in average % dose per organ; value may range from 4.84 to 5.25; type: ADME, organism-based; conditions: in vivo
Rattus norvegicus [22] = assay: Biodistribution of I-125 labeled compound in rat brain to blood ratio, 2 m in after intravenous injection. value expressed in % dose per gram ratio; type: ADME, organism-based; summary of the method: as §1
Rattus norvegicus [23] = assay: Biodistribution of I-125 labeled compound in rat heart, 2 min after intravenous injection. value expressed in average % dose per organ; value may range from 1.95 to 2.54; type: ADME, organism-based; conditions: in vivo
Rattus norvegicus [24] = assay: Biodistribution of I-125 labeled compound in rat liver, 1 hr after intravenous injection. value expressed in average % dose per organ; value may range from 8.10 to 10.6; type: ADME, organism-based; conditions: in vivo
Rattus norvegicus [25] = assay: Biodistribution of I-125 labeled compound in rat brain, 1 hr after intravenous injection. value expressed in average % dose per organ; value may range from 1.39 to 1.47; type: ADME, organism-based; conditions: in vivo
Rattus norvegicus [26] = assay: Biodistribution of I-125 labeled compound in rat liver, 2 min after intravenous injection. value expressed in average % dose per organ; value may range from 8.10 to 8.95; type: ADME, organism-based; conditions: in vivo
Rattus norvegicus [27] = assay: Biodistribution of I-125 labeled compound in rat thyroid, 1 hr after intravenous injection. value expressed in average % dose per organ; value may range from 0.18 to 0.25; type: ADME, organism-based, Thyroid gland; conditions: in vivo
Rattus norvegicus [28] = assay: Biodistribution of I-125 labeled compound in rat thyroid, 2 min after intravenous injection. value expressed in average % dose per organ; value may range from 0.13 to 0.20; type: ADME, organism-based, Thyroid gland; conditions: in vivo
Rattus norvegicus [29] = assay: Biodistribution of I-125 labeled compound in rat brain, 2 min after intravenous injection. value expressed in average % dose per organ; value may range from 1.28 to 1.56; type: ADME, organism-based; conditions: in vivo
Rattus norvegicus [30] = assay: Biodistribution of I-125 labeled compound in rat heart, 1 hr after intravenous injection. value expressed in average % dose per organ; value may range from 1.54 to 1.76; type: ADME, organism-based; conditions: in vivo
Rattus norvegicus [31] = assay: Biodistribution of I-125 labeled compound in rat muscle, 2 min after intravenous injection. value expressed in average % dose per organ; value may range from 7.52 to 9.77; type: ADME, organism-based, Muscle tissue; conditions: in vivo
Rattus norvegicus [32] = assay: Biodistribution of I-125 labeled compound in rat lungs, 1 hr after intravenous injection. value expressed in average % dose per organ; value may range from 14.0 to 17.9; type: ADME, organism-based, Lung; conditions: in vivo
Rattus norvegicus [33] = assay: Biodistribution of I-125 labeled compound in rat muscle, 1 hr after intravenous injection. value expressed in average % dose per organ; value may range from 11.9 to 16.0; type: ADME, organism-based, Muscle tissue; conditions: in vivo
Rattus norvegicus [34] = assay: Biodistribution of I-125 labeled compound in rat lungs, 2 min after intravenous injection. value expressed in average % dose per organ; value may range from 36.9 to 42.9; type: ADME, organism-based, Lung; conditions: in vivo

Average dose per organ (Rattus norvegicus [1]): 16.1%
Average dose per organ (Rattus norvegicus [2]): 1.15%
Ratio (Rattus norvegicus [3]): 4.49%
Average dose per organ (Rattus norvegicus [4]): 2.67%
Average dose per organ (Rattus norvegicus [5]): 1.79%
Average dose per organ (Rattus norvegicus [6]): 1.71%
Average dose per organ (Rattus norvegicus [7]): 4.09%
Average dose per organ (Rattus norvegicus [8]): 8.01%
Average dose per organ (Rattus norvegicus [9]): 9.54%
Average dose per organ (Rattus norvegicus [10]): 0.17%
Average dose per organ (Rattus norvegicus [11]): 1.49%
Distribution coefficient (Rattus norvegicus [12]): 44.8
Distribution coefficient (Rattus norvegicus [13]): 176
Average dose per organ (Rattus norvegicus [14]): 0.21%
fraction unbound [15]: 0.159
Average dose per organ (Rattus norvegicus [16]): 33%
Average dose per organ (Rattus norvegicus [17]): 14.6%
Average dose per organ (Rattus norvegicus [18]): 7.44%
Ratio (Rattus norvegicus [19]): 16.7%
Structure (SMILES): CCCc1cc(I)cc(CNCCCN(C)C)c1O

Average dose per organ (Rattus norvegicus [20]): 1.33%
Average dose per organ (Rattus norvegicus [21]): 5.05%
Ratio (Rattus norvegicus [22]): 2.96%
Average dose per organ (Rattus norvegicus [23]): 2.15%
Average dose per organ (Rattus norvegicus [24]): 9.74%
Average dose per organ (Rattus norvegicus [25]): 1.43%
Average dose per organ (Rattus norvegicus [26]): 8.65%
Average dose per organ (Rattus norvegicus [27]): 0.22%
Average dose per organ (Rattus norvegicus [28]): 0.16%
Average dose per organ (Rattus norvegicus [29]): 1.39%
Average dose per organ (Rattus norvegicus [30]): 1.68%
Distribution coefficient (Rattus norvegicus [12]): 77.4
Distribution coefficient (Rattus norvegicus [13]): 389
Average dose per organ (Rattus norvegicus [31]): 8.38%
fraction unbound [15]: 0.0762
Average dose per organ (Rattus norvegicus [32]): 15.8%
Average dose per organ (Rattus norvegicus [33]): 13.3%
Average dose per organ (Rattus norvegicus [34]): 39.8%
Ratio (Rattus norvegicus [19]): 11.5%
Structure (SMILES): CCC(C)c1cc(I)cc(CNCCCN(C)C)c1O (stereo not drawn)
